# Calls of active or inactive are those of the source. The rule behind the calls is not given here.
# Key:
# A549 [1] = assay: Antiproliferative activity against human A549 cells after 72 hrs by sulforhodamine B assay; assay type: functional, cell-based; conditions: A549, 72 h
# MCF7 [2] = assay: Antiproliferative activity against human MCF7 cells after 72 hrs by sulforhodamine B assay; assay type: functional, cell-based; conditions: MCF7, 72 h
# LoVo = assay: Antiproliferative activity against human LoVo cells after 72 hrs by sulforhodamine B assay; assay type: functional, cell-based
# KB [3] = assay: Antiproliferative activity against human KB cells after 72 hrs by sulforhodamine B assay; assay type: functional, cell-based
# BALB/3T3 = assay: Cytotoxicity against mouse BALB/3T3 cells assessed as cell viability after 1 hr by sulforhodamine B assay; assay type: cell-based; conditions: BALB/3T3, 1 h
# A549 [4] = assay: Selectivity index, ratio of IC50 for mouse BALB/3T3 cells to IC50 for human A549 cells; assay type: functional
# MCF7 [5] = assay: Selectivity index, ratio of IC50 for mouse BALB/3T3 cells to IC50 for human MCF7 cells; assay type: functional
# Candida albicans = assay: Inhibition of biofilm formation of Candida albicans assessed as reduction in cell viability of biofilm after 24 hrs by XTT staining based spectrophotometry; assay type: functional; conditions: read-out: ED50 (the source's name)
# Outline: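 Candida albicans biofilms grown in vitro in 96-well plates, then exposed to compounds, and biofilm cell viability determined. ED50 reported as mean ± SD, n = 3.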
# [6] = Induction of DNA intercalation (unknown origin) after 24 hrs by methyl green dye displacement assay
# Outline: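 Compound displaces methyl green from a DNA/methyl green complex. IC50 is the concentration giving a 50% decrease in the initial absorbance of the DNA/methyl green solution. Mean ± SD, n = 3–5.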
# KB [7] = assay: Induction of cell cycle arrest in human KB cells assessed as accumulation at G0/G1 phase at 1 uM after 72 hrs by propidium iodide staining based flow cytometry (reference value: 53.2 +/- 5.8%); assay type: functional
# Outline: (§1)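 KB cells exposed for 72 h at […]. Cell-cycle phase distribution (G0/G1, S, G2/M) given as mean ± SD from independent experiments. Treated cells compared with control cells by Mann–Whitney U test, significance at p ≤ 0.05.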
# KB [8] = assay: Induction of cell cycle arrest in human KB cells assessed as accumulation at G0/G1 phase at 0.5 uM after 72 hrs by propidium iodide staining based flow cytometry (reference value: 53.2 +/- 5.8%); assay type: functional; outline: as §1
# KB [9] = assay: Induction of cell cycle arrest in human KB cells assessed as accumulation at G0/G1 phase at 0.25 uM after 72 hrs by propidium iodide staining based flow cytometry (reference value: 53.2 +/- 5.8%); assay type: functional; outline: as §1
# KB [10] = assay: Induction of cell cycle arrest in human KB cells assessed as accumulation at S phase at 1 uM after 72 hrs by propidium iodide staining based flow cytometry (reference value: 32.1 +/- 5.4%); assay type: functional; outline: as §1
# KB [11] = assay: Induction of cell cycle arrest in human KB cells assessed as accumulation at S phase at 0.5 uM after 72 hrs by propidium iodide staining based flow cytometry (reference value: 32.1 +/- 5.4%); assay type: functional; outline: as §1
# KB [12] = assay: Induction of cell cycle arrest in human KB cells assessed as accumulation at S phase at 0.25 uM after 72 hrs by propidium iodide staining based flow cytometry (reference value: 32.1 +/- 5.4%); assay type: functional; outline: as §1
# KB [13] = assay: Induction of cell cycle arrest in human KB cells assessed as accumulation at G2/M phase at 1 uM after 72 hrs by propidium iodide staining based flow cytometry (reference value: 14.7 +/- 1.1 %); assay type: functional; outline: as §1
# KB [14] = assay: Induction of cell cycle arrest in human KB cells assessed as accumulation at G2/M phase at 0.5 uM after 72 hrs by propidium iodide staining based flow cytometry (reference value: 14.7 +/- 1.1 %); assay type: functional; outline: as §1
# KB [15] = assay: Induction of cell cycle arrest in human KB cells assessed as accumulation at G2/M phase at 0.25 uM after 72 hrs by propidium iodide staining based flow cytometry (reference value: 14.7 +/- 1.1 %); assay type: functional; outline: as §1
# KB [16] = assay: Induction of mitochondrial membrane potential loss in human KB cells at 0.5 to 1 uM after 72 hrs by JC-1 staining based flow cytometric analysis; assay type: functional
# Outline: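 Mitochondrial membrane potential of KB cells read after 72 h exposure at 1.0 and 0.5. Fraction of cells with reduced potential compared with control cells, significance at p ≤ 0.05.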
# KB [17] = assay: Induction of apoptosis in human KB cells assessed as apoptotic cells at 1 uM after 72 hrs by Annexin V/propidium iodide staining-based flow cytometry (reference value: 4.8 +/- 2.4 %); assay type: functional
# Outline: (§2)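 Apoptosis and necrosis in KB cells after 72 h exposure at 1.0 or 0.5. Staining with annexin V (AV) and propidium iodide (PI). Cells scored as live (AV−/PI−), apoptotic (AV+/PI−) or necrotic (AV+/PI+). Values as mean ± SD, compared with control cells at p ≤ 0.05.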
# KB [18] = assay: Induction of apoptosis in human KB cells assessed as apoptotic cells at 0.5 uM after 72 hrs by Annexin V/propidium iodide staining-based flow cytometry (reference value: 4.8 +/- 2.4 %); assay type: functional; outline: as §2
# KB [19] = assay: Induction of apoptosis in human KB cells assessed as necrotic cells at 1 uM after 72 hrs by Annexin V/propidium iodide staining-based flow cytometry (reference value: 3.9 +/- 0.8 %); assay type: functional; outline: as §2
# KB [20] = assay: Induction of apoptosis in human KB cells assessed as necrotic cells at 0.5 uM after 72 hrs by Annexin V/propidium iodide staining-based flow cytometry (reference value: 3.9 +/- 0.8 %); assay type: functional; outline: as §2
# KB [21] = assay: Induction of apoptosis in human KB cells assessed as live cells at 1 uM after 72 hrs by Annexin V/propidium iodide staining-based flow cytometry (reference value: 91.3 +/- 3.1 %); assay type: functional; outline: as §2
# KB [22] = assay: Induction of apoptosis in human KB cells assessed as live cells at 0.5 uM after 72 hrs by Annexin V/propidium iodide staining-based flow cytometry (reference value: 91.3 +/- 3.1 %); assay type: functional; outline: as §2
# KB [23] = assay: Induction of apoptosis in human KB cells assessed as induction of caspase-3/7 activity at 1 uM after 72 hrs by Ac-DEVD-ACC-based fluorescence assay relative to control; assay type: functional
# Outline: (§3)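 KB cells treated for 72 h at 1.0 or 0.5. Caspase-3/7 activity measured by an enzymatic assay, normalized to protein content and expressed relative to untreated control. Significance versus control at p ≤ 0.05.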
# KB [24] = assay: Induction of apoptosis in human KB cells assessed as induction of caspase-3/7 activity at 0.5 uM after 72 hrs by Ac-DEVD-ACC-based fluorescence assay; assay type: functional, cell-based; outline: as §3
# [25] = Hemolytic activity in human RBC after 30 mins by spectrophotometry; assay type: ADME, cell-based, Erythrocyte; conditions: for Activity: erythrocyte, 0.5 h; for HC50 at 0.5 h: human red blood cells
# Outline: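 Human red blood cells incubated with compound over 10^-6 to 5×10^-4 M for 30 min at 37 °C. HC50 taken as the concentration lysing 50% of cells. Mean ± SD of three individual determinations.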
# [26] = system: erythrocytes (Homo sapiens); assay: Hemolytic activity in human erythrocytes after 30 mins by spectrophotometry
IC50 (A549 [1]),IC50 (MCF7 [2]),IC50 (LoVo),IC50 (KB [3]),IC50 [6],SMILES,IC50 (BALB/3T3),EC50 (Candida albicans),other results
11 µM,7.85 µM,7.76 µM,15.6 µM,–,Cc1c2c3cc(NC(=O)[C@@H]4CCCN4C(=N)N)ccc3nc-2n(C)c2ccccc12,31.9 µM,–,–
3.24 µM,0.81 µM,9.38 µM,0.87 µM,101 µM,Cc1c2ccccc2nc2c1c1cc(NC(=N)N)ccc1n2CCN(C)C.Cl.Cl.Cl.Cl,30 µM,287 µM,Activity (KB [7]): 33.4%; Activity (KB [8]): 43.8%; Activity (KB [9]): 51.6%; Activity (KB [10]): 46.9%; Activity (KB [11]): 31.6%; Activity (KB [12]): 31.1%; Activity (KB [13]): 19.6%; Activity (KB [14]): 24.6%; Activity (KB [15]): 17.3%; Activity (KB [16]): 11%; Activity (KB [17]): 24.4%; Activity (KB [18]): 32.5%; Activity (KB [19]): 7.5%; Activity (KB [20]): 5.9%; Activity (KB [21]): 68.1%; Activity (KB [22]): 61.5%; fold change (FC) (KB [23]): 2
–,–,–,–,12.1 µM,CCOc1ccc(-c2nc3ccc(-c4nc5ccc(N6CCN(C)CC6)cc5[nH]4)cc3[nH]2)cc1,–,–,–
0.16 µM,0.52 µM,0.07 µM,0.72 µM,150 µM,Cc1c2c3cc(N)ccc3nc-2n(C)c2ccccc12,0.54 µM,41 µM,–
1.82 µM,4.75 µM,0.83 µM,3.88 µM,40.5 µM,Cc1c2c3cc(NC(=O)CNC(=N)N)ccc3nc-2n(C)c2ccccc12.Cl.Cl.Cl,4.47 µM,4.2 µM,Activity [25]: Dose-dependent effect; HC50 at 0.5 h [25]: 192 µM

# Second part, the compound before the results:
SMILES,IC50 (A549 [1]),IC50 (MCF7 [2]),IC50 (LoVo),IC50 (KB [3]),IC50 [6],IC50 (BALB/3T3),EC50 (Candida albicans),other results
Cc1c2ccccc2nc2c1c1cc(NC(=O)CNC(=N)N)ccc1n2CCN(C)C,1.96 µM,2.31 µM,0.82 µM,1.23 µM,–,3.55 µM,–,–
Cc1c2c3cc(NC(=N)N)ccc3nc-2n(C)c2ccccc12.Cl.Cl,0.14 µM,0.06 µM,76.9 µM,0.88 µM,71.5 µM,66.4 µM,197 µM,Ratio IC50 (A549 [4]): 600; Ratio IC50 (MCF7 [5]): 600; Activity (KB [7]): 32.8%; Activity (KB [8]): 29.2%; Activity (KB [9]): 39.5%; Activity (KB [10]): 48.6%; Activity (KB [11]): 39.8%; Activity (KB [12]): 35.3%; Activity (KB [13]): 18.6%; Activity (KB [14]): 31%; Activity (KB [15]): 25.3%; Activity (KB [16]): 11%; Activity (KB [17]): 25.7%; Activity (KB [18]): 43.7%; Activity (KB [19]): 12.2%; Activity (KB [20]): 8.2%; Activity (KB [21]): 62.1%; Activity (KB [22]): 41.1%; fold change (FC) (KB [23]): 5; Activity (KB [24]): Active
Cc1c2ccccc2nc2c1c1cc(NC(=O)CN)ccc1n2CCN(C)C.Cl.Cl.Cl,0.74 µM,0.75 µM,0.09 µM,1.13 µM,80.3 µM,0.61 µM,74.3 µM,Activity [25]: Dose-dependent effect; HC50 at 0.5 h [25]: 80.3 µM
Cc1c2c3ccccc3nc-2n(C)c2ccccc12,–,–,–,–,367 µM,–,–,HC50 at 0.5 h [26]: 120 µM
Cc1c2ccccc2nc2c1c1cc(NC(=O)[C@@H]3CCCN3)ccc1n2CCN(C)C,0.27 µM,0.32 µM,0.06 µM,0.38 µM,42.2 µM,0.36 µM,25.5 µM,–
Cc1c2ccccc2nc2c1c1cc(NC(=O)[C@@H]3CCCN3C(=N)N)ccc1n2CCN(C)C,6.22 µM,2.06 µM,8.31 µM,7.37 µM,–,13.4 µM,–,–
Cc1c2ccccc2nc2c1c1cc(N)ccc1n2CCN(C)C,0.88 µM,0.33 µM,0.077 µM,0.86 µM,125 µM,0.56 µM,34.2 µM,–
